Values after ≈ are worked out from the molar mass of the structure shown. Active and inactive are the calls of the source. The rule behind the calls is not given here.
What was measured:
Trypsin (Homo sapiens) = Trypsin (Homo sapiens) (UniProt P07477+P07478+P35030); assay: Inhibition of human trypsin using Z-Gly-Pro-Arg-AMC as substrate at 1 uM after 60 mins by fluorescence spectrophotometric method relative to control; type: protein assay
Summary of the method: (§1)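 Panel of ten serine proteases; percent inhibition read at compound concentrations of 1 µM and 10 µM, each value the mean of 2 experiments.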

Tryptase (Homo sapiens) = Tryptase (Homo sapiens) (UniProt Q9BZJ3+Q15661+Q9NRR2); assay: Inhibition of recombinant full length human tryptase usingZ-Gly-Pro-Arg-AMC as substrate at 10 uM after 60 mins by fluorescence spectrophotometric method relative to control; type: protein assay; summary of the method: as §1
Serine protease hepsin [1] = biological target: T1, Serine protease hepsin (Homo sapiens, UniProt P05981); assay: Inhibition of doxycycline induced Hepsin in human MCF10A cells assessed as prevention in loss of HAI-1 level at 10 uM preincubated for 30 mins followed by doxycycline addition measured after 6 hrs by Immunoblot assay; type: cell-based
Summary of the method: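 MCF10A-Indu20-hepsin cells (Dox-inducible hepsin) pretreated 30 min with compound or DMSO, then hepsin induced with 100 ng/mL doxycycline for 6 h; HAI-1 protein scored by immunoblot.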

[2] = biological target: T2, Hepatocyte growth factor activator serine protease (Homo sapiens) (UniProt Q04756); assay: Inhibition of C-terminal 10-His tagged recombinant human HGFA (Gln36 to Ser655 residues) expressed in mouse […] cells 1 uM after 15 mins by fluorescence assay relative to control; type: cell-based
T2 sequence (whole entry): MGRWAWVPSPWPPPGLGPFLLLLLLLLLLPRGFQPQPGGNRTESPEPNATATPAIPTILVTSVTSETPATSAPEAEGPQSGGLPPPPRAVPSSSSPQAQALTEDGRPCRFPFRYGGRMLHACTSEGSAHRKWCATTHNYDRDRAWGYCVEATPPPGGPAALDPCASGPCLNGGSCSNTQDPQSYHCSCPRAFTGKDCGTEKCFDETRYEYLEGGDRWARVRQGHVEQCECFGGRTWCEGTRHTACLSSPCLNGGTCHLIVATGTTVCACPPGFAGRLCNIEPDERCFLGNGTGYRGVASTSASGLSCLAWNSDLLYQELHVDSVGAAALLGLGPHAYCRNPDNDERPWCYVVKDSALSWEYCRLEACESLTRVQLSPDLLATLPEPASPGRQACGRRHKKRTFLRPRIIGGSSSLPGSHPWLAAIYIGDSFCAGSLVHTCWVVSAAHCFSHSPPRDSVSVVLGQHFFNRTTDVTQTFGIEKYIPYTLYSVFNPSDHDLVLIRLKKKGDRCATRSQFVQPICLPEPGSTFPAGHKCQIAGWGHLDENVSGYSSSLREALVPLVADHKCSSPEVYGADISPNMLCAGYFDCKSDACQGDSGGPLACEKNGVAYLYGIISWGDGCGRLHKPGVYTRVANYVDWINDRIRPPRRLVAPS

[3] = biological target: Plasma kallikrein (Homo sapiens) (UniProt P03952); assay: Inhibition of human plasma kallikrein using H-D-Pro-Phe-Arg-pNA as substrate at 1 uM after 30 mins by spectrophotometric method relative to control; summary of the method: as §1
[4] = biological target: Urokinase-type plasminogen activator (Homo sapiens, UniProt P00749); assay: Inhibition of recombinant C-terminal His10-tagged human uPA (M1 to L431 residues) expressed in mouse NS0 cells using Z-GGR-AMC as substrate after 15 mins by manual fluorescence assay
[5] = Kinetic solubility of the compound in PBS at pH 7.4 at 6.75 to 200 uM after 90 mins by UV absorbance based assay; type: physicochemical; settings: read-out: Kinetic_solubility
Serine protease hepsin [6] = biological target: T1, Serine protease hepsin; assay: Inhibition of hepsin-mediated conversion of Pro-HGF into active form in human Hs578T cells assessed as decrease in MET phosphorylation at 1 to 10 uM preincubated for 30 mins followed by recombinant human pro-HGF addition measured after 30 mins by immunoblot method; type: cell-based
Summary of the method: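 Hs578T or HCC1937 breast cells incubated with DMSO or inhibitor, then 50 ng/mL recombinant human Pro-HGF added; MET pathway activation (phospho-MET) assessed by immunoblotting.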

[7] = biological target: Plasma kallikrein (Homo sapiens) (UniProt P03952); assay: Inhibition of human plasma kallikrein using H-D-Pro-Phe-Arg-pNA as substrate at 10 uM after 30 mins by spectrophotometric method relative to control; summary of the method: as §1
[8] = biological target: T3, Neutrophil elastase (Homo sapiens) (UniProt P08246); assay: Inhibition of elastase (unknown origin) at 10 uM relative to control; summary of the method: as §1
T3 sequence (whole entry): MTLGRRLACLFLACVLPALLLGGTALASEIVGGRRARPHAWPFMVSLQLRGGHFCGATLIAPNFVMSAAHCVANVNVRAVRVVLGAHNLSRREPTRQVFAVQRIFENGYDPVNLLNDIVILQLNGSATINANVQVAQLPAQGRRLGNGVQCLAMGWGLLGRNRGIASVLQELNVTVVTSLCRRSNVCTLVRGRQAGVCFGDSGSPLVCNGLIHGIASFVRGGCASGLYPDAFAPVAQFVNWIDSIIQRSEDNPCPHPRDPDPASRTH

[9] = biological target: Prothrombin (Homo sapiens) (UniProt P00734); assay: Inhibition of human thrombin using Z-Gly-Pro-Arg-AMC as substrate at 10 uM after 60 mins by fluorescence spectrophotometric method relative to control; summary of the method: as §1
[10] = Half life in mouse liver microsomes at 3 uM preincubated for 5 mins followed by NADPH addition by LC-MS/MS analysis; type: ADME, microsome
Serine protease hepsin [11] = biological target: Serine protease hepsin (Homo sapiens, UniProt P05981, D161E/R162K); assay: Inhibition of recombinant C-terminal His10-tagged human Hepsin (R45 to […] residues) D161E/ R162K double mutant expressed in mouse NS0 cells using Boc-QRR-AMC as substrate after 15 mins by manual fluorescence assay

Plasma kallikrein (Homo sapiens), sequence (P03952 20-390 limits assumed): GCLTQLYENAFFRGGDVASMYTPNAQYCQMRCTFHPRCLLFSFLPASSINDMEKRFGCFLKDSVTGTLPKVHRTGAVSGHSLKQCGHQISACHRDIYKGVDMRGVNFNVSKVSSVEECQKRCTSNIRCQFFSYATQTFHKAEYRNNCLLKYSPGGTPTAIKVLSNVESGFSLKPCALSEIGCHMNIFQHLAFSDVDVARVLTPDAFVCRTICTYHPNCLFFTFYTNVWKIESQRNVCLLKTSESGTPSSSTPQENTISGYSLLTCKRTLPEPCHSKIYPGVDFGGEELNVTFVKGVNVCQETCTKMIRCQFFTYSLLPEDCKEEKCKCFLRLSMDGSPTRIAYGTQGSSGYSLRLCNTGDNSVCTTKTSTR
Plasma kallikrein (Homo sapiens), sequence (P03952 391-638 limits assumed): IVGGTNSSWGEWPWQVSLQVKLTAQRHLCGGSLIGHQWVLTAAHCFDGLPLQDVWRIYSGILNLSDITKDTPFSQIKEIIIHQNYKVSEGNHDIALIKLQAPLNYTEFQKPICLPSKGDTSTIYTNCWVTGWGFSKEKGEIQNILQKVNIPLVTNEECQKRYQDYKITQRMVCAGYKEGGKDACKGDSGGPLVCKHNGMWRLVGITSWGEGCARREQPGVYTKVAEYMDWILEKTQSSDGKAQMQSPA
T1 sequence (P05981 1-162 limits assumed): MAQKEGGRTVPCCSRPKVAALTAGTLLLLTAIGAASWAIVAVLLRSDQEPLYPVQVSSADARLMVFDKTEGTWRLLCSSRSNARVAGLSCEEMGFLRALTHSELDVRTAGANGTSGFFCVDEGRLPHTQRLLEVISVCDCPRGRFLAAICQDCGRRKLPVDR
T1 sequence (P05981 163-417 limits assumed): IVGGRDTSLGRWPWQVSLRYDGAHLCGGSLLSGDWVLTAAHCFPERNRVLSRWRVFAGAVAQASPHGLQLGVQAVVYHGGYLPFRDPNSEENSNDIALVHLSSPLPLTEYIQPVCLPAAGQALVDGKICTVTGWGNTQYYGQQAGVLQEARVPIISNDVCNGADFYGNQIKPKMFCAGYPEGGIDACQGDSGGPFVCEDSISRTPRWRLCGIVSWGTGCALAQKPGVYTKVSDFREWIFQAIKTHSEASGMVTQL

| SMILES | inhibition (Trypsin (Homo sapiens)) [%] | inhibition (Tryptase (Homo sapiens)) [%] | inhibition (Serine protease hepsin [1]) | inhibition [2] [%] | inhibition [3] [%] | IC50 [4] [µM] | solubility kinetic at 1.5 h [5] [µM] | inhibition (Serine protease hepsin [6]) | inhibition [7] [%] | inhibition [8] [%] | inhibition [9] [%] | half-life at 3 µM [10] [h] | IC50 (Serine protease hepsin [11]) [µM] |
| --- | --- | --- | --- | --- | --- | --- | --- | --- | --- | --- | --- | --- | --- |
| N=C(N)c1ccc(NC(=O)[C@H](NS(=O)(=O)c2ccc(F)cc2)C2CCCCC2)cc1 | 77 | 91 | inactive | 10 | 12 | 280 | 200 (≈ 86.5 µg/mL) | Active | 34 | < 10 | 10 | 0.8 | 0.19 |
| Cc1ccc(S(=O)(=O)N[C@@H](C(=O)Nc2ccc(C(=N)N)cc2)C2CCCCC2)cc1 | 83 | 98 | inactive | 18 | < 10 | 10 to 1950 | > 200 | Active | 29 | < 10 | 12 | 1.23 | 0.038 to 0.07 |
| Cc1ccc(S(=O)(=O)N[C@@H](C(=O)Nc2ccc(C(=N)N)cc2)c2ccccc2)cc1 | 54 | 80 | Active | 16 | 34 | 140 | > 200 | Active | 85 | < 10 | 44 | 1.8 | 0.022 |
